Bioassay records: PubChem, The Scripps Research Institute Molecular Screening Center
PLC-gamma1 inh: blocks human PLC-gamma1 enzyme activity. purified PLC-gamma1, fluorogenic substrate, fluorescence. P19174. 0.84% of 370,000 active. inhibition, % at 12.2 µM
PLC-beta3 inh: PLC-beta3 (human) inhibition, primary screen. Purified PLC-beta3, fluorogenic substrate, fluorescence. inhibition, % at 12.2 µM. 0.18% of 370,000 active; in the data active = inhibition above about 11%;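 note: 0% = median of compound wells on plate and 100% = full blocker control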
ADAM10 inh: inhibitors of human ADAM10; recombinant ADAM10, EDANS/DABCYL FRET peptide cleavage, 3 h; O14672; 0.62% of 370,000 active; inhibition, % at 7 µM; AID 720582;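 active = inhibition above a per-campaign cutoff equal to the mean of compounds falling between control-based bounds plus 3 SD, cut at about 20% in these data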;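 note: 0% = DMSO wells while the 100% control is not disclosed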
Tn6 DDE FP: inhibitors of Tn6 peptide binding to human fibrin DD(E) | Fibrin DD(E) TRITC-Tn6 fluorescence polarization displacement | P02675 | 0.21% of 370,000 active | inhibition, % at 8.3 µM;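 active = inhibition above a per-campaign cutoff: mean of compounds within control limits plus 3 SD, cut at about 15% in these data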;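 note: 0% = median of all compound wells on the plate and 100% = blocking peptide control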
Target sequence (P02675 whole entry, looked up): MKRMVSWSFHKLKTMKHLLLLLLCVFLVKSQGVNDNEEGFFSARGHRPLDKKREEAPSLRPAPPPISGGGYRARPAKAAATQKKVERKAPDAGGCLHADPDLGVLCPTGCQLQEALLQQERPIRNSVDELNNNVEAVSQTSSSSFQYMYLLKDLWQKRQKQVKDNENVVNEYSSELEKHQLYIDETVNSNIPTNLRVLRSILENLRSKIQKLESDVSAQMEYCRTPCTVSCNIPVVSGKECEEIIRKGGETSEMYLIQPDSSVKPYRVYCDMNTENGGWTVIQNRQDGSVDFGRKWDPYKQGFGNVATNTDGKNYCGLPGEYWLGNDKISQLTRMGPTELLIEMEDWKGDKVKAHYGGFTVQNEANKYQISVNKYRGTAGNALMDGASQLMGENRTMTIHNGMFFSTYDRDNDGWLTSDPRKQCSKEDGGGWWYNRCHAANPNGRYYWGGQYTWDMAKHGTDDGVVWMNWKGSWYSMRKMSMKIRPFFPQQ
Tn7 DDE FP: disrupts Tn7 cyclic peptide binding to fibrin D-Dimer-E complex | P02675 | FP displacement of FITC-Tn7 peptide from fibrin DD(E); 0% = median of compound wells per plate | inhibition, % at 8.3 µM | 0.13% of 370,000 active;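 active = inhibition above the mean of compounds falling within the control limits plus 3 SD of them, cut at about 14% in these data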;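 note: 0% = plate median of compound wells and 100% = 10 µM Aha-Tn7 peptide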
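Assay system: Human fibrin DD(E) protein | Medium: Tris buffer with calcium and detergent, pH 7.8 | Reagent: 0.1 µM fluorescent Tn7 | Compound dosing: Single point at 8.3 µM | Times: 10 min preincubation, 3 h with tracer, room temperature | Detection: Fluorescence polarization of the labelled Tn7 tracer | Controls: Aha-Tn7 high control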
ADAM17 inh: inhibits human ADAM17 | P78536 | recombinant ADAM17, EDANS/DABCYL FRET peptide cleavage | inhibition, % at 6.95 µM | 0.83% of 370,000 active;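 active = inhibition above the mean of compounds lying between control limits plus 3 SD, set per campaign, cut at about 8.5% in these data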;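 note: 0% = DMSO-only wells as the low control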
Tn7 DDE conf: confirmation of inhibitors of Tn7 binding to human fibrin DD(E) | shares compounds with Tn7 DDE FP | FP displacement of TRITC-Tn7 peptide from DD(E); 0% set at plate's compound-well median | inhibition, % at 8.3 µM | 5% of 460 active;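 active = inhibition above the campaign cutoff, the mean of compounds within control limits plus 3 SD, cut at about 14% in these data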;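 note: 100% = median FP of high control wells holding Aha-Tn7 inhibitor peptide; displacers lower polarization since freed probe rises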
Tn7 DDE ctr: counter-screen for inhibitors of Tn7 peptide binding to fibrin DD(E). shares compounds with Tn7 DDE FP. AID 720633. 3% of 460 active. inhibition, % at 8.3 µM. TRITC-Tn7 probe displacement, fluorescence polarization;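 active = inhibition above the cutoff, the mean of compounds lying between the control bounds plus 3 SD of those compounds, cut at about 17% in these data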;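 note: 0% = median of compound sample wells and 100% = excess unlabeled Aha-Tn7 peptide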
Tn6 DDE ctr: counter-screen for inhibitors of Tn6 peptide binding to fibrin DD(E). inhibition, % at 8.3 µM. 2% of 680 active. TRITC-Tn6 fluorescence polarization displacement; 0% = median of compound wells, not DMSO. shares compounds with Tn6 DDE FP;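 active = inhibition above the mean of test compounds lying between the control limits plus 3 SD of those, cut at about 14% in these data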;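 note: 0% = median of compound wells and 100% = wells with Aha-Tn7 blocking peptide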
DDE Tn6 confirm: confirmation of inhibitors of Tn6 binding to human fibrin DD(E). shares compounds with Tn6 DDE FP. inhibition, % at 8.3 µM. 10% of 680 active. AID 720631. FP displacement of TRITC-Tn6 peptide from DD(E); 0% = per-plate median of test wells;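 active = inhibition above the mean of compounds lying within the control limits plus 3 SD, cut at about 16% in these data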;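 note: 100% = high control wells holding a competing inhibitor peptide at 10 µM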
ADAM10 counter: ADAM10 inhibition, counter-screen for ADAM17 exosite hits; shares compounds with ADAM17 inh; recombinant ADAM10, EDANS/DABCYL FRET peptide cleavage, 3 h; inhibition, % at 6.95 µM; 47% of 2,900 active;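 active = mean inhibition over the triplicate runs exceeds the activity threshold set in the earlier primary screen, cut at about 20% in these data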;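 note: 0% = DMSO wells and 100% = marimastat wells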
ADAM17 confirm: human ADAM17 inhibition, confirmation; 65% of 2,900 active; AID 743257; shares compounds with ADAM17 inh; recombinant ADAM17, EDANS/DABCYL QFRET peptide cleavage; inhibition, % at 6.95 µM;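 active = mean inhibition across replicates above the hit cutoff set in the primary screen, cut at about 8.5% in these data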;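 note: 0% = DMSO wells and 100% = marimastat wells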
PLCg1 ctr: PLC-gamma1 inhibition, counter-screen for PLC-beta3 hits | shares compounds with PLC-gamma1 inh | purified PLC-gamma1, fluorogenic substrate, fluorescence | inhibition, % at 12.3 µM | 3.1% of 3,300 active
PLCbeta3 conf: confirmation of human PLC-beta3 inhibitors | inhibition, % at 12.3 µM | shares compounds with PLC-gamma1 inh | purified PLC-beta3, fluorogenic substrate fluorescence | 1% of 3,300 active; in the data active = inhibition above about 11%
Numbers without * were called inactive; i = inactive; . = not tested or not shown; + = active, no number; ! = not active in a repeat. An excerpt weighted towards active compounds, which were near 2.3% of everything screened. Cut-off read from the data, not from the text of the source, unless noted: active = inhibition above about 9.5%; inactive = the rest.

SMILES	PLC-gamma1 inh	PLC-beta3 inh	ADAM10 inh	Tn6 DDE FP	Tn7 DDE FP	ADAM17 inh	Tn6 DDE ctr	DDE Tn6 confirm	others
O=C(O)CCN(Cc1ccccc1)S(=O)(=O)c1ccc(Cl)cc1F	9.6*	0	-6	16*	4	5	-1	-4	PLCg1 ctr=-3;PLCbeta3 conf=-1
O=C(CSc1nnc(-c2cccnc2)n1-c1ccccc1)Nc1cccc2ccccc12	2	5	-8	8	-10	1	.	.
CCOC(=O)c1[nH]c2c(c1C)C(=O)CC(c1ccc(F)cc1)C2 (centres undefined)	3	2	-4	0	-1	0	.	.
O=c1ccc2[n+]([O-])c3ccc(O)cc3oc-2c1	-130	-197	-24	+	2	-8	2	93*
COC(=O)Cn1c(SCc2ccccc2)nc2ccccc21	-2	1	0	-9	-7	1	.	.
Cn1cccc1C(=O)OCC(=O)NCc1ccc2c(c1)OCO2	-3	-14	-11	-3	21*	-7	.	.	Tn7 DDE conf=4;Tn7 DDE ctr=3
CCCC(=O)OC12CCCN(C1)/C(=C/c1cccc(Cl)c1)C2 (centres undefined)	0	1	-8	-12	0	-2	.	.
O=C(COC(=O)c1ccccc1Cc1ccccc1)Nc1ccc(SC(F)F)cc1	-4	-7	11	16*	-4	9.6*	-1	-21	ADAM10 counter=20*;ADAM17 confirm=14*
CCC(c1nnnn1-c1ccc2c(c1)OCCO2)N1CCN(c2ncccc2C(F)(F)F)CC1 (centres undefined)	-3	-1	6	15*!	-6	0	2	-2
CC(=O)Nc1sc(C)c(C)c1C(=O)OCC(=O)Nc1ccccc1C(F)(F)F	-1	0	-12	5	16*	0	.	.	Tn7 DDE conf=3;Tn7 DDE ctr=2
CC1CCCCC1NC(=S)NC(=O)c1ccccc1Br (centres undefined)	1	3	-1	3	0	0	.	.
COC(=O)Cn1nc(-c2cccc(OC)c2)c2ccccc21	4	-1	1	-6	-3	0	.	.
Cn1c(=O)c(Nc2ccc(O)cc2)c2c3c(cccc31)C(=O)c1ccccc1-2	-67	-89	17	3	16*	9.2*	.	.	Tn7 DDE conf=9;Tn7 DDE ctr=5;ADAM10 counter=19;ADAM17 confirm=15*
N#CC1=C(N)Oc2ccc3ccc(O)cc3c2C1c1ccsc1 (centres undefined)	-219	-242	-9	169*	23*	-1	8	38*	Tn7 DDE conf=8;Tn7 DDE ctr=38*
O=C1C(N2CCOCC2)=Cc2cccc3cccc1c23	-111	-160	-46	38*	22*	-14	0	16*	Tn7 DDE conf=0;Tn7 DDE ctr=16*
CC1(C)N=C(N)N=C(N)N1c1cccc(C#N)c1	2	3	-11	16*	3	-2	9	6
COC(=O)C1CN(Cc2ccccc2)CCS(=O)(=O)N1Cc1cn(Cc2ccc(C)cc2)nn1 (centres undefined)	1	3	3	-2	4	1	.	.
CCOC(=O)NC(=O)/C(C#N)=C\Nc1sccc1C(=O)OC	-38	-35	-12	16*	17*	-1	1	2	Tn7 DDE conf=1;Tn7 DDE ctr=2
COc1ccc(N2CCN(C(=O)Cc3csc(NC(=O)Nc4ccccc4OC)n3)CC2)cc1	-6	-8	12	-15	-2	5	.	.
Cc1cc(C(C)(C)C)cc(S(=O)(=O)NCCc2ccncc2)c1C	0	-3	0	21*	0	0	-5	-8
O=C(COc1ccc2ccccc2c1)NCCc1ccc2c(c1)OCCO2	6	-1	4	18*	-1	2	-1	-10
CN(C)c1ccc(C=Cc2nccc3ccccc23)cc1	i	i	-22	131*	30*	-8	2	54*	Tn7 DDE conf=2;Tn7 DDE ctr=54*
CC1(C)CC2(CC(C)(C(=O)CSc3nc4ccccc4s3)OC2=O)C(=O)O1 (centres undefined)	16*	11*	0	-2	18*	7	.	.	Tn7 DDE conf=1;Tn7 DDE ctr=-10;PLCg1 ctr=-3;PLCbeta3 conf=-1
CCc1ccc(C(C)NC(=O)/C(C#N)=C\c2cn[nH]c2-c2ccccc2)cc1 (centres undefined)	-3	2	17	5	14*	11*	.	.	Tn7 DDE conf=12;Tn7 DDE ctr=9;ADAM10 counter=35*;ADAM17 confirm=17*
COc1ccc(NC(=O)COc2ccc(C)cc2)c([N+](=O)[O-])c1	-4	6	-4	2	-3	2	.	.
CCOC(=O)COc1ccc(S(=O)(=O)N2CCN(c3ccccc3F)CC2)cc1	2	1	7	-13	5	0	.	.
CCN(CC)c1ccc(N=C2C=CC(=O)C=C2NC(C)=O)cc1	-4	-15	-8	20*	-5	-2	4	54*
Cc1cc(C)cc(NC(=O)C(OC(=O)c2cc[n+]([O-])cc2)c2ccccc2)c1 (centres undefined)	-2	-6	-6	-5	-4	-3	.	.
CCOC(=O)[C@@]12CCC3=C1N(CCC3)C(=O)[C@H](CC(=O)N1CCN(C(=O)C3CC3)CC1)C2	0	-2	-9	-1	6	-10	.	.
CCOC(=O)C1CCCN(c2c(NCCCN(C)Cc3ccccc3)c(=O)c2=O)C1 (centres undefined)	-1	1	0	-7	-1	-1	.	.
